The values that follow come from ChEMBL document CHEMBL1140249, “Inhibitors of the inducible microsomal prostaglandin E2 synthase (mPGES-1) derived from MK-886” (Bioorg Med Chem Lett, 2005).

A value given as a limit tells only on which side of the number the result lay.

Chain of Prostaglandin E synthase (O14684 whole entry, looked up): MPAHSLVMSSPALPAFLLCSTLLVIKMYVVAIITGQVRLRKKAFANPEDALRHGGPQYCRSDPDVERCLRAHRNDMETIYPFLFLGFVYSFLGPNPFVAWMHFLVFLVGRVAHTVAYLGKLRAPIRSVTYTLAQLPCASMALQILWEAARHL

The target in one assay is T1, Thromboxane-A synthase (Homo sapiens, UniProt P24557).
T1 sequence (P24557 whole entry): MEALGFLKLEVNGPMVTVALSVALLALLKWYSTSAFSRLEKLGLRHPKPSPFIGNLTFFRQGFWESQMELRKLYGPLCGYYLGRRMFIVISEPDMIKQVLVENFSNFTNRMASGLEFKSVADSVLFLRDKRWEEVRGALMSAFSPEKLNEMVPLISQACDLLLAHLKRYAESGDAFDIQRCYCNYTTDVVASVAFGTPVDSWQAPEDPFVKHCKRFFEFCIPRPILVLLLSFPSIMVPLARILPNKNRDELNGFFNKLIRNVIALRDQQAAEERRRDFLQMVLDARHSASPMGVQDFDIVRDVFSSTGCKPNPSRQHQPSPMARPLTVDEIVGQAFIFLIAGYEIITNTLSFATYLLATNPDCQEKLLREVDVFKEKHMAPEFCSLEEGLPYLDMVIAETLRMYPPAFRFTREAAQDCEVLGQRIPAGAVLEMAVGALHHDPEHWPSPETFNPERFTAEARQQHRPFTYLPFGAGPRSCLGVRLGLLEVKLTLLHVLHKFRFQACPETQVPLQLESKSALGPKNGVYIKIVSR
The experiment in a line: In vitro inhibition against human Thromboxane synthase.
What is called IC50 is the point on the concentration scale where inhibition reaches its midpoint. Low readings indicate inhibition by little substance, high ones a need for much substance. For the molecule `Cc1ccccc1-c1ccc(-c2ccc3c(c2)c(C)c(CC(C)(C)C(=O)O)n3Cc2ccc(Cl)cc2)cc1F`, half-maximal inhibition (IC50) required 0.95 µM. This counts as sub-micromolar.

`Cc1c(CC(C)(C)C(=O)O)n(Cc2ccc(Cl)cc2)c2ccc(-c3ccc(-c4ccccc4)c(F)c3)cc12` had an IC50 of 1.4 µM.

Another assay concerns the target Prostaglandin E synthase (Homo sapiens, UniProt O14684). Nature of the assay: Inhibitory concentration against human prostaglandin E2 synthase (mPGES-1). The essentials: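 Microsomes from CHO cells expressing recombinant human mPGES-1, 5–10 lg protein/mL, preincubated with inhibitor 15 min. Reaction started with 1 µM PGH₂ and run 0.5 min, then stopped with 0.1 N HCl plus stannous chloride. PGE₂ measured by EIA. IC₅₀ from eight-point titrations.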
Consider `COC(=O)C(C)(C)Cc1c(SC(C)(C)C)c2cc(C(C)C)ccc2n1Cc1ccc(Cl)cc1`, for which it took 7.2 µM to reach half-maximal inhibition (IC50). For `CC(C)c1ccc2c(c1)c(Cc1ccc(C(C)(C)C)cc1)c(CC(C)(C)C(=O)O)n2Cc1ccc(Cl)cc1`, inhibition was half-maximal at 0.29 µM (IC50). Molecule `Cc1cccc(-c2ccc(-c3ccc4c(c3)c(C)c(CC(C)(C)C(=O)O)n4Cc3ccc(Cl)cc3)cc2F)c1` displayed an IC50 of 0.033 µM. For `CC(C)c1ccc2c(c1)c(SC(C)(C)C)c(CC(C)(C)C(=O)ON)n2Cc1ccc(Cl)cc1`, the IC50 is more than 10 µM. Take `Cc1c(CC(C)(C)C(=O)O)n(Cc2ccc(Cl)cc2)c2ccc(-c3ccc(-c4ccccc4F)c(F)c3)cc12`: the midpoint of inhibition, the IC50, lay at 0.008 µM. This counts as single-digit nanomolar. `COc1ccccc1-c1ccc(-c2ccc3c(c2)c(C)c(CC(C)(C)C(=O)O)n3Cc2ccc(Cl)cc2)cc1F` had a 50% inhibitory concentration (IC50) of 0.005 µM. On to `Cc1c(CC(C)(C)C(=O)O)n(Cc2ccc(Cl)cc2)c2ccc(-c3ccccc3)cc12`, for which the half-inhibitory concentration (IC50) stood at 0.6 µM.

`CC(C)c1ccc2c(c1)c(-c1ccccc1)c(CC(C)(C)C(=O)O)n2Cc1ccc(Cl)cc1` displayed an IC50 of 6.4 µM. Take `Cc1c(CC(C)(C)C(=O)O)n(Cc2ccc(Cl)cc2)c2ccc(C(C)C)cc12`: the IC50 was determined as 1.1 µM. Same read-out and setting: as for `CC(C)c1ccc2c(c1)c(C(=O)CSC(C)(C)C)c(CC(C)(C)C(=O)O)n2Cc1ccc(Cl)cc1`, the figure is 0.26 µM; as for `Cc1c(CC(C)(C)C(=O)O)n(Cc2ccc(Cl)cc2)c2ccc(F)cc12`, 2.6 µM; as for `Cc1c(CC(C)(C)C(=O)O)n(Cc2ccc(Cl)cc2)c2ccc(-c3ccc(-c4cnccn4)c(F)c3)cc12`, 0.032 µM.

In the case of `Cc1c(CC(C)(C)C(=O)O)n(Cc2ccc(Cl)cc2)c2ccc(-c3ccc(-c4cccnc4)c(F)c3)cc12`, the IC50 was determined as 0.012 µM. Molecule `Cc1c(CC(C)(C)C(=O)O)n(Cc2ccc(Cl)cc2)c2ccc(-c3cccc(-c4ccccc4)c3)cc12` had a 50% inhibitory concentration (IC50) of 0.16 µM. With `Cc1c(CC(C)(C)C(=O)O)n(Cc2ccc(Cl)cc2)c2c(C(C)C)cccc12`, half-maximal inhibition (IC50) required 4.3 µM.

The molecule `CC(C)c1ccc2[nH]c(CC(C)(C)C(=O)O)c(SC(C)(C)C)c2c1` showed a concentration for half-maximal inhibition (IC50) of more than 10 µM. In turn, `Cc1c(CC(C)(C)C(=O)O)n(Cc2ccc(Cl)cc2)c2ccccc12` gave an IC50 of 3.2 µM. The same measure, in the same setting: next, `CC(C)c1ccc2c(c1)c(SC(C)(C)C)c(CC(C)(C)C(=O)O)n2C`: more than 10 µM. The same measure, in the same setting: next, `CC(=O)c1ccccc1-c1ccc(-c2ccc3c(c2)c(C)c(CC(C)(C)C(=O)O)n3Cc2ccc(Cl)cc2)cc1F`: 0.006 µM; `Cc1c(CC(C)(C)C(=O)O)n(Cc2ccc(Cl)cc2)c2ccc(-c3ccc(-c4ccccc4)c(Cl)c3)cc12`: 0.022 µM; `Cc1c(CC(C)(C)C(=O)O)n(Cc2ccc(Cl)cc2)c2ccc(C(C)(C)C)cc12`: 0.33 µM. The molecule `Cc1ccc(-c2ccc(-c3ccc4c(c3)c(C)c(CC(C)(C)C(=O)O)n4Cc3ccc(Cl)cc3)cc2F)cc1` registered an IC50 of 0.031 µM. Consider `CC(C)c1ccc2c(c1)c(Oc1ccccc1)c(CC(C)(C)C(=O)O)n2Cc1ccc(Cl)cc1`, for which it took 0.65 µM to reach half-maximal inhibition (IC50). This IC50 is about 21-fold higher than that of the molecule before.

Molecule `CC(C)c1ccc2c(c1)c(C(=O)CC(C)(C)C)c(CC(C)(C)C(=O)O)n2Cc1ccc(Cl)cc1` came in with an IC50 of 0.25 µM. Against the preceding molecule, the IC50 is about 2.6-fold lower.

Another assay concerns the target T2, Arachidonate 5-lipoxygenase-activating protein (Homo sapiens, UniProt P20292).
T2 sequence (P20292 whole entry): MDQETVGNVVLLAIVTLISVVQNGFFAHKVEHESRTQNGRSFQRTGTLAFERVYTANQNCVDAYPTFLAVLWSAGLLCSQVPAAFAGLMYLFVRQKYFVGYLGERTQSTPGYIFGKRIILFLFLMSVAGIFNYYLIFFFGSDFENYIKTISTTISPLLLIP
Nature of the assay: In vitro binding affinity against FLAP (5-Lipoxygenase activation protein).
Regarding `Cc1ccccc1-c1ccc(-c2ccc3c(c2)c(C)c(CC(C)(C)C(=O)O)n3Cc2ccc(Cl)cc2)cc1F`, the IC50 was more than 1 µM. In the case of `Cc1c(CC(C)(C)C(=O)O)n(Cc2ccc(Cl)cc2)c2ccc(-c3ccc(-c4ccccc4)c(F)c3)cc12`, the IC50 is more than 1 µM.
